Results reported in ChEMBL document CHEMBL4513216, “Probing the Open Global Health Chemical Diversity Library for Multistage-Active Starting Points for Next-Generation Antimalarials” (ACS Infect Dis, 2020).

Experiment: Toxicity liver stage against HepG2, at 10uM
Format: cell-based
Set-up: test concentration 10 uM, cell line HepG2-A16-CD81EGFP
Settings: human, HepG2-A16-CD81EGFP cells; read-out: INHIBITION
Summary of the method: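 Uninfected HepG2-A16-CD81EGFP cells, 3 × 10^3 per well, 1536-well, plated on prespotted compound at 10 μM final, parasite-free screening media added to match infected plates; puromycin 10 μM positive, DMSO 0.5% negative; run in parallel with 48 h PbLuc assay at 37 °C, 5% CO2; viability by CellTiter-Glo luminescence, normalized to controls.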

SMILES | cytotoxicity at 10 µM [%]
CN(C)C(=O)Cn1cc(C(=O)NCCc2ccc(C(F)(F)F)cc2)nn1 | -15.6
COCC(=O)Nc1ccc([C@@H](O)[C@H]2COCC(=O)N2CC(C)C)cc1 | 17.6
COCC(=O)N1CCN(C(=O)c2cccs2)[C@@H](C(=O)OC)C1 | -8.64
O=C(C1CC1)N1CC[C@H](c2nnc(-c3ccccc3F)o2)C1 | 0.705
CCOC(=O)C1CCN(C(=O)c2cnn(-c3ccc(C)cc3)c2N)CC1 | 1.84
CC(=O)c1cc2ncc(C(=O)NC3CCCCC3)cc2[nH]1 | 0.0039
CC(C)NC(=O)Cn1ccc2c(Cl)cccc21 | 7.46
CCN(CC)C(=O)Cn1nc(C(C)C)c2cnn(C(C)(C)C)c2c1=O | 0.703
CN(C)CC1CSCCCN1C(=O)c1ccsc1 (stereo not given) | 5.09
Cn1nc(CNS(=O)(=O)Cc2ccccc2F)c2c1CCCC2 | -0.0785
O=C(CC(F)(F)F)N1C[C@H]2CN(CC3CC3)C(=O)[C@H]2C1 | 0.493
O=C(NCC1CC1)C1CCC2(CCN(C(=O)c3ccco3)CC2)O1 (stereo not given) | 5.91
Cn1cc(-c2cnc3n2CCC32CCN(S(C)(=O)=O)CC2)cn1 | -127
c1coc(CN2CCc3onc(Cn4ccnc4)c3C2)c1 | 7.52
COC(=O)CCC(=O)N1CCC2(CN(Cc3ccc(Cl)cc3)C2)C1 | 5.7
CCCS(=O)(=O)N1CCC2(CC1)CC(Nc1ncccn1)CO2 (stereo not given) | -0.00726
O=c1[nH]c2nc(NCC3CCCO3)ncc2c(=O)n1-c1cccc(F)c1 (stereo not given) | -9.24
O=C(NCCCN1CCOCC1)c1nc(-c2ccc3cc[nH]c3c2)no1 | -0.663
CNC(=O)CS(=O)(=O)C1CCN(S(=O)(=O)c2ccccc2Br)CC1 | -18.3
CCN1C[C@H]2CCN(C(C)=O)CC[C@H]2S1(=O)=O | 0.0452
O=C(COc1ccccc1)N1CCC[C@]2(C[C@H](OCC3CC3)CO2)C1 | 8.68
COCc1cccc(S(=O)(=O)NCc2cnn(C)c2C)c1 | -4.02

SMILES | cytotoxicity at 10 µM [%]
CC(SCCNS(=O)(=O)c1cnn(C)c1)c1cccs1 (stereo not given) | 12.9
CCc1nc2n(n1)CC(Nc1nc(C)cc(N(C)C)n1)CC2 (stereo not given) | 5.02
CCn1cc(S(=O)(=O)Nc2ccc3[nH]c(C4CCC4)nc3c2)cn1 | 1.45
CC(=O)NCC(=O)N(CCc1ccccc1)C1CCOC1 (stereo not given) | 3.02
Brc1ccc(CN2CCC(NCc3ncc[nH]3)CC2)cc1 | 14.8
NC(=O)[C@@H]1Cc2ccccc2CN1CCC(=O)N1CCOCC1 | -5.82
Cc1noc(C)c1CC(=O)NCCc1cccs1 | -0.651
CCN(CC)C(=O)Nc1ccc(N2CCSCC2)cc1C | -8.44
CCNC(=O)CNS(=O)(=O)Cc1cc(-c2ccccc2)no1 | -6.71
CC1CN(S(=O)(=O)c2ccc(F)cc2F)c2cccnc2O1 (stereo not given) | 2.02
CCc1ccc(C(C)NC(=O)CN(C)Cc2ccc(C)o2)cc1 (stereo not given) | 18.4
CC(C)Nc1cccc(C(=O)NCC(O)c2cccc(F)c2)c1 (stereo not given) | 4.67
Cc1cc(CN(C)C(=O)NCc2ccnc(SC(C)(C)C)c2)no1 | 10.4
CCc1nc(C2CCCN(C(=O)c3c[nH]c(C(C)C)n3)C2)no1 (stereo not given) | -5.43
CC(=O)Nc1nc(CS(=O)(=O)CCCc2ccccc2)cs1 | -1.2
N#Cc1ccnc(N2CCN(CC(O)c3cc(F)ccc3F)CC2)c1 (stereo not given) | 1.31
Cc1cccc(CNC(=O)Nc2cc(C(F)(F)F)c[nH]c2=O)n1 | 0.488
O=C(C1CCCN1c1ncnc2ccsc12)N1CCSCC1 (stereo not given) | 3
CCc1noc(CC)c1CNC(=O)Nc1cccc([S+](C)[O-])c1 (stereo not given) | 13.4
CC1CN(C(=O)c2cc[nH]c(=O)c2)c2ccccc21 (stereo not given) | 1.5
CCC1(c2ccc(NS(=O)(=O)c3ccc(Cl)s3)cc2)CCC(=O)NC1=O (stereo not given) | 13.5
Cc1cc(C(=O)N2CCCN(c3nccs3)CC2)c(C)n1C(C)C | 9.48

SMILES | cytotoxicity at 10 µM [%]
CC(C)(CO)CCCNC(=O)NC1(c2cccc(F)c2)CC1 | -4.86
COCc1noc(-c2cc(Cl)c3c(c2)OCO3)n1 | -4.05
Cc1cc(C(C)(O)CNC(=O)CCOCC(C)C)c(C)o1 (stereo not given) | 3.94
CC(Cn1cccn1)NC(=O)NCCN1CCc2ccccc2C1 (stereo not given) | -4.45
Cc1cc(NC(=O)Cc2ccccc2O)c[nH]c1=O | -2.38
Cc1nsc(N2CCc3sccc3C2)n1 | 7.03
Cc1nnc(-c2cccc(C#N)c2)n1C1CCN(C2CC2)C1=O (stereo not given) | -11.8
CCOCC(=O)NCCc1ccc(I)s1 | -4.76
CC(CO)(NC(=O)Nc1nnc(C(F)F)s1)C1CC1 (stereo not given) | 9.23
CC(=O)N(Cc1ncc(C)o1)C1CCN(CCNC2CCCCC2)C1 (stereo not given) | 15.4
CN(Cc1cccc(F)c1)S(=O)(=O)N1CCOCC1 | -1.97
Cc1ccccc1C1(CNC(=O)NCCc2nnc3n2CCC3)CC1 | 2.48
Cc1cccc(CN2CCn3c(COc4ncccn4)nnc3C2)n1 | -1.35
CCC(O)CNC(=O)c1cc(COc2ccc(OC)cc2Cl)[nH]n1 (stereo not given) | -8.09
COCc1noc(-c2ccc(N(C)Cc3ccc(C)o3)nc2)n1 | -3.7
CCN1CCC(CC(=O)NCCc2nc(C)cc(C)n2)CC1 | -8.06
OC1COCCN(Cc2cc(-c3ccccc3OC(F)(F)F)no2)C1 (stereo not given) | -12.7
CCc1cnc(NCCCOC2CCCC2)nc1 | -0.0184
Cc1nc(N(C)CCCc2nccn2C)c2nc(C)oc2n1 | 5.82
CNc1ccc(C)cc1C(=O)N[C@H]1C[C@H]2CN(C)CCN2C1 | -4.57
COc1ccc(C(C(=O)O)N2CCN(C3CCCC3)CC2)cc1OC (stereo not given) | -17.1
CCn1c(N)nc2cc(C(=O)NCc3cccc(C)c3C)cnc21 | 19.7

SMILES | cytotoxicity at 10 µM [%]
Cc1ccc(OCC(O)CNC(=O)C2(c3ccc(F)cc3)CC2)cc1 (stereo not given) | 0.675
CN(Cc1ccc2nonc2c1)C(=O)c1ccc(C2CCCO2)s1 (stereo not given) | 12.1
CN(Cc1ccc2c(c1)OCO2)C(=O)c1ccc(C2CCCNC2)cc1 (stereo not given) | -11.8
COc1cccc2c1OCC(C(=O)N1CCC(N3CCSCC3)CC1)C2 (stereo not given) | 2.24
c1ccc(CN2CCC(NCCSc3cnn[nH]3)C2)cc1 (stereo not given) | 1.12
COc1ccccc1C(=O)Nc1ccc(OC2CCN(C)CC2)cc1 | -4.85
O=C(NCc1ccc2c(c1)CCCO2)c1ccccc1C1CCNC1 (stereo not given) | 6.58
COCCN(C)C[C@@H]1CN(c2nnc(C(C)C)s2)C[C@@H]1CO | -2.35
CCn1nc(C)c(CNC(=O)c2cn(CCC3CCCCN3)nn2)c1C (stereo not given) | -1.96
COc1cnc(N2CCC(Oc3ccccc3OC)(C(=O)O)CC2)nc1 | -13.5
CN1C(=O)C(c2ccccc2)CC12CCN(CCOCCO)CC2 (stereo not given) | 39.8
CN(C)C(=O)c1ccc2c(c1)N(C)C(CC(=O)NCc1ccno1)CO2 (stereo not given) | 12.4
O=C(O)CCc1nc2nccc(C(F)(F)F)n2n1 | -1.36
Cc1ccc(NC2CCN(C(=O)CCc3ccccc3)CC2)nn1 | -10.5
Cc1ccc(CN(Cc2nc3c(cnn3C)c(=O)[nH]2)C(C)C)s1 | -5.48
Cc1noc(C)c1C(=O)NCc1cccnc1N(C)C | -9.42
Cc1nnc2n1CCN(Cc1ncc(-c3ccccc3)o1)C2 | -3.78
CN(Cc1nccn1C)C1CCCN(Cc2noc(C3CC3)n2)C1 (stereo not given) | -3.54
Cc1cc(CN(C)C(=O)NC2CCN(Cc3ccccn3)CC2)no1 | -17.4
O=C1CCc2cc(-c3csc(CCN4CCOC4=O)n3)ccc2N1 | -12.2
CCC(O)CN1CCN(C(=O)c2ccc(N(C)C)nn2)CC1 (stereo not given) | -6.83
O=C(CCCn1cncn1)N1CCCC1c1noc(C2CC2)n1 (stereo not given) | -31.5

SMILES | cytotoxicity at 10 µM [%]
O=C(NCc1ccnc(-n2cccn2)c1)C1CC(=O)N(CC2CC2)C1 (stereo not given) | 5.48
Cc1nn(C)c(N2CCOCC2)c1CNCc1ccccc1CO | -13.2
CN(CC(=O)N1CCCC1c1cnn(C)c1)c1ccc(Cl)cn1 (stereo not given) | -6.14
Cc1ccc(NC2CCN(C(=O)c3cccc(F)c3F)CC2)nn1 | -4.4
CCOC1CCCN(C(=O)NCCc2ccn(-c3ccccc3)n2)C1 (stereo not given) | 3.13
c1cnn(CC2CN(CCc3ccncc3)CCO2)c1 (stereo not given) | 2.74
O=C(Nc1cc(F)ccc1OCC1CCCO1)c1ccccn1 (stereo not given) | 2.57
Cc1nn(C)cc1-c1cncn1CCN(C)C1CCCC1 | -4.64
O=C(N1CCCO1)[C@@]12CCO[C@@H]1CCN(Cc1ccccn1)C2 | 3.98
O=C(N1CCCC1)N1CCO[C@H]2[C@@H](OCc3cccnc3)CC[C@@H]21 | -1.6
CN(C)C(=O)COC[C@H]1CC[C@@H]2[C@@H](CCN2Cc2ccccn2)O1 | -18.7
CCCNC(=O)c1cc2c(s1)CCN2C(=O)CN(C)C | 2.03
CC(=O)N1CCC2(CCCN2Cc2cnn(C)c2)CC1 | -2.27
COCCN1CCC2(C1)CN(c1ncccn1)C2 | 10.7
CC(C)OCCCN(Cc1ccncc1)Cc1cc(F)cc(F)c1 | -25.6
CN(C)C(=O)N1CCC2(CC1)CCN(c1ncccn1)C2 | -1.05
Cc1cccc(CN2C[C@@H]3COC[C@]3(COCC(=O)N(C)C)C2)n1 | -1.95
Cc1ccc(CN2CC[C@@H]3O[C@@H](C(=O)N4CCN(C)CC4)C[C@@H]32)cc1 | -3.62
CC(C)c1nn(C)c(N(C)C)c1CNC1CCc2cc(F)ccc21 (stereo not given) | 1.93
C=c1ccoc1=C1NN=C(CNCCn2cc(C)cn2)O1 | 1.12
CC1=C(C#N)C(=O)NC(=O)/C1=C\c1c(C)[nH]n(-c2ccccc2)c1=O | 0.137
O=C(NC1CCC(O)CC1)c1ccc2nc(-c3ccccc3)cn2c1 (stereo not given) | 8.99
